Sampled rows, rich in hits. Any-hit rate of the full collection: about 1.9%.
Rin1-Abl PPI inh – inhibitors of human Rin1-Abl protein interaction | P00519+Q13671 | TR-FRET Rin1/Abl binding, biochemical | inhibition, % at 7.35 µM | hit rate 0.4% among 360,000 | AID 588664; in the data active = inhibition above about 5%, passing the limit was not always enough
NadD inh – NadD (S. aureus) enzyme inhibition. AID 602399. purified NadD enzyme, colorimetric absorbance read-out. hit rate 0.78% among 360,000. inhibition, % at 20 µM; in the data active = inhibition above about 26%
Rpn11 block – blocks the human proteasome subunit Rpn11; AID 588493; hit rate 0.59% among 360,000; O00487; human 26S proteasome, Ub4-pepOG fluorescence polarization; 20S core pre-blocked with epoxomicin; inhibition, % at 20 µM;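 active = inhibition at 20 µM, scaled to each plate's controls, above about 33%, limit read from the data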
Target sequence (O00487 whole entry, looked up): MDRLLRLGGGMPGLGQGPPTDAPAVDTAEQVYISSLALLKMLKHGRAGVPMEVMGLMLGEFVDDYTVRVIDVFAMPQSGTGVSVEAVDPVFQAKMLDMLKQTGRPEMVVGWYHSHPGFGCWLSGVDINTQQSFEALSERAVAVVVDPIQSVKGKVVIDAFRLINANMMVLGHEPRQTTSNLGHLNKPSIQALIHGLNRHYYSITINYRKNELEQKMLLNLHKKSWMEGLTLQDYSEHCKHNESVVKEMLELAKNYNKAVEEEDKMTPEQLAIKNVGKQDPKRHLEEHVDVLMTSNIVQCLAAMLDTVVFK
ABHD5-PLIN5 inh – blocks binding of human ABHD5 to perilipin-5; inhibition, % at 4 µM; AID 602281; hit rate 0.78% among 360,000; Split G. princeps luciferase complementation, luminescence, 4 h;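 active = inhibition above the mean inhibition across every tested compound plus 3 SD, cut at about 22% in these data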;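 also: 0% = DMSO only wells and the 100% control is not disclosed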
Xi reactivation – reactivates the inactive X chromosome in mouse fibroblasts; AID 743238; hit rate 0.055% among 360,000; XiGFP mouse fibroblasts, % GFP-positive cells imaging, 3 d; cells co-treated with 5-aza-dC sensitizer; scaled so ellipticine positive control = 100%; activation, % at 7.58 µM;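 active = mean normalized replicate activation at least 10% and every replicate at or above 10%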;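 also: 0% = median of on-plate neutral control wells and 100% = ellipticine 6 µM median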
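Schedule: 3 d treatment, 15 min room-temperature fixation; system: 68-5-11 XiGFP fibroblast line; buffer or medium: DMEM plus 5-aza-dC sensitizer; control set: ellipticine 6 µM positive control; compound: one concentration, pinned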
Numbers without * were called inactive; x = no result shown; ! = repeats disagree.

SMILES	Rin1-Abl PPI inh	NadD inh	Rpn11 block	ABHD5-PLIN5 inh	Xi reactivation
O=C(CN1CCCc2ccccc21)NC(=O)NCc1ccco1	-2	3	-4	19	x
COc1ccc2c3c([nH]c2c1)[C@H](CO)N(Cc1ccccc1F)CC31CN(S(C)(=O)=O)C1	x	x	x	x	0
CN(C)c1ccc(/C=C/c2cccc[n+]2[O-])cc1	-6	2	37	1	0
COc1cc(C=Nc2cccc(C)c2)c(O)c([N+](=O)[O-])c1	-2	4	39*	5	0
CN1c2ccccc2C(C)(C)C12C=Nc1c(cc(N3CCOCC3)c3ccccc13)O2 (stereo not drawn)	3	16	25	-44	x
CCc1cc(C(=O)N/N=C/c2ccc(O)cc2)c2ccccc2n1	2	0	-19	23*	0
COc1ccc(NC(=O)/C(Cl)=C(/Cl)S(=O)(=O)Cc2ccc(C)cc2)cn1	3	2	10	64*	x
O=C1NC[C@H](Cc2ccc(O)cc2)N(C[C@@H]2CCCN2C[C@H](Cc2ccccc2)N2C[C@H](Cc3ccc(O)cc3)N(CCc3ccccc3)C(=O)C2=O)C1=O	x	18	x	-3	0
O=C1/C(=C/c2cccs2)COc2ccccc21	-2	-6	0	4	0
N#C/C(=C(/O)c1ccccc1F)c1nc2cc(C(F)(F)F)ccc2s1	1	-6	33*	-11	0
Cc1ccc(-c2cc(C(=O)NCCCn3ccnc3)c3cc(Br)ccc3n2)o1	-1	49*	14	19	x
COc1ccc(/C=C2/SC(=S)N(NS(=O)(=O)c3ccccc3)C2=O)cc1	1	14	-10	2	0
COc1cccc2cc(-c3nc(-c4cccs4)cs3)c(=O)oc12	-2	22	x	4	x
O=C(c1ccccc1)N1CC2(C1)[C@@H](c1ccccc1)[C@H](CO)N2CC1CC1	x	x	x	x	0
CCOC(=O)/C(=C\Nc1ccccc1C(F)(F)F)Sc1ncc(C(F)(F)F)cc1Cl	1	-4	-2	1	x
CCOP(=O)(OCC)c1nc(-c2ccc(Br)cc2)oc1N1CCCCC1	0	1	-1	9	1
Cc1cc2c(N=O)c(NO)ccc2[nH]1	12*	9	-6	1	x
COc1ccc2c3c(n(C)c2c1)[C@@H](CO)N(CC1CC1)CC31CCN(C(=O)CN(C)C)CC1	x	x	x	x	0
Cc1ccc(C)c(CSC2=NN3CCCC(=O)N=C3S2)c1	-1	-2	0	1	19*
C[C@H](CO)N1C[C@H](C)[C@@H](CN(C)S(=O)(=O)c2cn(C)cn2)Oc2c(NC(=O)CCCN(C)C)cccc2C1=O	x	x	x	x	-1
Cc1nnnn1/C(=C\c1ccccc1)C(=O)OCC(=O)Nc1cccc(S(=O)(=O)N(C)C)c1	-1	2	0	50*	1
COCCSc1nc2c(c(=O)[nH]c(=O)n2C)n1Cc1cccc(C)c1	11*	2	4	-2	0
O=C(Nc1cc(F)ccc1F)N1CC(=O)N2[C@H](CO)[C@@H](c3ccc(-c4ccc(F)cc4)cc3)[C@@H]2C1	x	x	x	x	0
Cc1cccc(C)c1-n1nnnc1C(c1ccnc2ccccc12)N(CCC#N)Cc1ccccc1 (stereo not drawn)	x	8	x	9	0
O=c1c2ccc(F)cc2sn1-c1ccccc1	-2	4	-12	72*	0
SMILES	Rin1-Abl PPI inh	NadD inh	Rpn11 block	ABHD5-PLIN5 inh	Xi reactivation
Cc1cn(-c2cc(NC(=O)c3ccc(C)c(NC(=O)c4cccc(-c5cn[nH]c(=O)c5)c4)c3)cc(C(F)(F)F)c2)cn1	1	4	107*	11	x
COc1ccc(N2CCN(C(CNC(=O)c3ccc4c(c3)OCO4)c3ccco3)CC2)cc1 (stereo not drawn)	0	-2	2	-4	29*
COc1cc([N+](=O)[O-])ccc1-c1ccc(/C=C2\C(=O)ON=C2c2ccccc2)o1	2	45*	16	6	0
CC(/C=C/c1ccc(N(C)C)cc1)=N\N=C1\NC(=O)CC(C(=O)Nc2ccccc2)S1 (stereo not drawn)	-3	49*	x	3	0
O=C(Nc1ccn(C2CC(OC(=O)c3ccccc3)C(CO)O2)c(=O)n1)c1ccccc1 (stereo not drawn)	9.1*	-4	-5	2	x
Cc1ccccc1S(=O)Cc1ccc(C(=O)N2CCN(C3CCCCC3)CC2)o1 (stereo not drawn)	-7	-6	-4	3	0
COc1ccccc1NC(=O)N[C@@H]1CC[C@H](CCn2cc(-c3ccccc3OC)nn2)O[C@@H]1CO	x	x	x	x	1
C[C@H]1CN(C)C(=O)c2cc(NS(C)(=O)=O)ccc2O[C@H]1CN(C)C	x	x	x	x	0
CC(=NNC(=S)N1CCN(c2ccccn2)CC1)c1ccccn1	0	13	42*	-8	0
C[C@@H]1CN([C@H](C)CO)C(=O)CCCn2nncc2CO[C@@H]1CN(C)Cc1ccncc1	x	x	x	x	0
CCCCC(=O)NC(c1ccc(N(CC)CC)cc1)c1ccc2cccnc2c1O (stereo not drawn)	3	10	19	11	0
O=C(O)C[C@H]1CC[C@@H](NC(=O)Nc2ccccc2)[C@@H](CO)O1	x	x	x	x	0
OCc1ccccc1SSc1ccccc1CO	1	1	-1	48*	0
C[C@H](CO)N1C[C@H](C)[C@H](CN(C)C(=O)c2ccncc2)Oc2ncc(C#CC3CC3)cc2C1=O	x	x	x	x	1
CNC[C@@H]1OCCCC[C@@H](C)Oc2ccc(NS(=O)(=O)c3ccc(OC)cc3)cc2C(=O)N([C@H](C)CO)C[C@H]1C	x	x	x	x	0
COCCCn1c(N)c(-c2nc3ccccc3n2C)c2nc3ccccc3nc21	-3	-5	37	0	x
COc1ccccc1C#Cc1ccc2c(c1)O[C@H](CN(C)Cc1cncnc1)[C@@H](C)CN([C@H](C)CO)S2(=O)=O	x	x	x	x	26*
NS(=O)(=O)c1ccc(N=Nc2c(-c3ccccc3)[nH]n(-c3nc(-c4ccccc4)cs3)c2=O)cc1	-1	37*	-4	0	0
O=C1C(Cl)=C(N2CCN(c3ccccc3[N+](=O)[O-])CC2)C(=O)c2ccccc21	-6	10	-5	-7	35*
C[C@H]1[C@H](C)CC[C@]2(C(=O)O)CC[C@]3(C)C(=CC[C@@H]4[C@@]5(C)CC[C@H](O)C(C)(C)[C@@H]5CC[C@]43C)[C@H]12	-5	47*	-7	-1	0
CC1CCC/C(=C\c2ccc(O)cc2)C1=O (stereo not drawn)	-1	10	0	-2	0
COc1ccc([C@@H]2C/C=C\C[C@@H](c3ccc4c(c3)OCO4)NC(=O)[C@H](c3ccccc3)CC(=O)N2)c(OC)c1	x	x	x	x	0
CNC[C@H]1Oc2c(NC(=O)CCC(F)(F)F)cccc2C(=O)N([C@H](C)CO)C[C@@H]1C	x	x	x	x	-1
COc1ccc(Cl)cc1C(=O)NC(=S)Nc1cc(-c2nc3ccccc3[nH]2)ccc1C	1	34*	2	5	x
O=C(O)c1ccc(N/N=C/c2ccc(-c3ccc(Br)cc3)o2)cc1	12*	10	13	1	0
Cc1cccc(C)c1N/C=C/c1onc(C)c1[N+](=O)[O-]	2	-1	-3	5	x

High-throughput results: PubChem, several laboratories
